Laboratory results reported in ChEMBL document CHEMBL5376016, “Synthesis of novel rapanone derivatives via organocatalytic reductive C-alkylation: biological evaluation of antioxidant properties, in vivo zebrafish embryo toxicity, and docking studies” (RSC Med Chem, 2024).

Tests used:
[1] = Acute toxicity in zebrafish embryo assessed as survival rate at 160 uM measured after 96 hrs post fertilization relative to control; set-up: species or system Danio rerio; details: in vivo
Summary of the method: (§1)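 Lethality endpoints were coagulation and absence of heartbeat, checked by inverted microscope. Survival was compared with untreated embryos across three independent experiments; mean ± SD, ANOVA.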

[2] = Antioxidant activity assessed as DPPH radical scavenging activity after 30 mins by spectrophotometric analysis relative to control; format: functional; set-up: concentration or dose not given beside the values
Summary of the method: (§2)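 Ascorbic acid was the reference standard. For DPPH, 0.2 mM DPPH in methanol was kept in the dark, mixed with compound at 5–160 µM (DMSO stock), and incubated 30 min in the dark at room temperature, then A517 was read. %RSA = (Ac−As)/Ac×100. Triplicate runs; IC50 taken from the plot of % scavenging versus concentration.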

[3] = Antioxidant activity assessed as ABTS radical scavenging activity after 6 mins by spectrophotometric analysis relative to control; format: functional; set-up: concentration or dose not given beside the values
[4] = Acute toxicity in zebrafish embryo assessed as hatching rate at 20 to 160 uM measured after 48 hrs post fertilization relative to control; set-up: species or system Danio rerio; details: in vivo, dose 20-160 µM
Summary of the method: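 Controls were water and water with 0.5% DMSO. Incubation at 26.8 ± 1 °C, 20 embryos per well. Hatching scored over 0–96 hpf under an inverted microscope. Triplicate, three independent experiments; mean ± SD; ANOVA.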

[5] = Acute toxicity in zebrafish embryo assessed as survival rate at 20 uM measured after 96 hrs post fertilization relative to control; set-up: species or system Danio rerio; details: in vivo; summary of the method: as §1
[6] = Acute toxicity in zebrafish embryo assessed as survival rate at 96 hrs post fertilization relative to control; set-up: species or system Danio rerio; concentration or dose not given beside the values; details: in vivo; summary of the method: as §1
[7] = Acute toxicity in zebrafish embryo assessed as morphological changes at upto 160 uM measured after 48 hrs post fertilization relative to control; set-up: species or system Danio rerio; details: in vivo
Summary of the method: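 Wild-type Danio rerio embryos were exposed in milli-Q water with compound dissolved in DMSO (≤0.25 v/v final). Controls were milli-Q water and water with DMSO. Embryos were held at 26.8 ± 1 °C and scored by inverted microscope at 24–96 hpf, after exposure at 160 µM, for bent spine, yolk sac edema, pericardial edema, short tail and bent tail.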

[8] = Antioxidant activity assessed as DPPH radical scavenging activity after 30 mins by spectrophotometric analysis; format: functional; summary of the method: as §2
[9] = Antioxidant activity assessed as ABTS radical scavenging activity after 6 mins by spectrophotometric analysis; format: functional

Row | Compound | survival at 96 h, 160 µM [1] | Activity [2] | Activity [3] | Activity [4] | survival at 96 h, 20 µM [5] | survival at 96 h ([6]; read-out: Activity) | Activity [7] | IC50 [8] | survival at 96 h ([6]; read-out: Survival) | IC50 [9]
1 | CCCCCCCCCCCC1=C(O)C(=O)C(CC(C)C)=C(O)C1=O | 70% | 80% | 80.2% | 75.66% | 52% | 70% | Non-Toxic | 2.48 µM | – | –
2 | CCCCCCCCCCCC1=C(O)C(=O)C(Cc2cccc([N+](=O)[O-])c2)=C(O)C1=O | – | 50.3% | 52.1% | 51.33% | – | – | Non-Toxic | 4.8 µM | > 90% | 5.36 µM
3 | CCCCCCCCCCCC1=C(O)C(=O)C(Cc2ccccc2C#N)=C(O)C1=O | – | 50.3% | 52.1% | 51.33% | – | – | Non-Toxic | 4.43 µM | > 90% | 5.01 µM
4 | CCCCCCCCCCCC1=C(O)C(=O)C(Cc2ccc(O)cc2)=C(O)C1=O | 70% | 80% | 75.1% | 75.66% | 52% | 70% | Non-Toxic | 2.83 µM | – | 2.7 µM
5 | CCCCCCCCCCCC1=C(O)C(=O)C(Cc2ccc(Br)cc2)=C(O)C1=O | – | 50.3% | 52.1% | 51.33% | – | – | Non-Toxic | 4.59 µM | > 90% | 5.14 µM
6 | CCCCCCCCCCCC1=C(O)C(=O)C(Cc2ccc(C(C)C)cc2)=C(O)C1=O | 70% | 86% | 87.2% | 75.66% | 52% | 70% | Non-Toxic | 1.9 µM | – | 1.91 µM
7 | C#Cc1ccccc1CC1=C(O)C(=O)C(CCCCCCCCCCC)=C(O)C1=O | – | 50.3% | 52.1% | 51.33% | – | – | Non-Toxic | 4.94 µM | > 90% | 4.96 µM
8 | CCCCCCCCCCCC1=C(O)C(=O)C(Cc2ccc(C#N)cc2)=C(O)C1=O | – | 50.3% | 52.1% | 51.33% | – | – | Non-Toxic | 4.58 µM | > 90% | 5.15 µM
9 | CCCCCCCCCCCC1=C(O)C(=O)C(Cc2ccc([N+](=O)[O-])cc2)=C(O)C1=O | – | 50.3% | 52.1% | 51.33% | – | – | Non-Toxic | 4.9 µM | > 90% | 5.25 µM
10 | CCCCCCCCCCCC1=C(O)C(=O)C(Cc2ccccc2C)=C(O)C1=O | 70% | 80% | 80.2% | 75.66% | 52% | 70% | Non-Toxic | 2.51 µM | – | 2.05 µM
11 | CCCCCCCCCCCC1=C(O)C(=O)C(Cc2ccccc2F)=C(O)C1=O | – | 50.3% | 52.1% | 51.33% | – | – | Non-Toxic | 4.62 µM | > 90% | 5.44 µM
12 | CCCCCCCCCCCC1=C(O)C(=O)C(Cc2ccccc2O)=C(O)C1=O | 70% | 71.1% | 75.1% | 75.66% | 52% | 70% | Non-Toxic | 3.05 µM | – | 2.87 µM
13 | CCCCCCCCCCCC1=C(O)C(=O)C(Cc2c(Cl)cccc2Cl)=C(O)C1=O | – | 50.3% | 52.1% | 51.33% | – | – | Non-Toxic | 4.87 µM | > 90% | 5.21 µM
14 | CCCCCCCCCCCC1=C(O)C(=O)C(Cc2ccc(Cl)cc2)=C(O)C1=O | – | 50.3% | 52.1% | 51.33% | – | – | Non-Toxic | 4.93 µM | > 90% | 4.99 µM
15 | CCCCCCCCCCCC1=C(O)C(=O)C(Cc2ccccc2)=C(O)C1=O | 70% | 71.1% | 80.2% | 75.66% | 52% | 70% | Non-Toxic | 3.18 µM | – | 2.71 µM
16 | CCCCCCCCCCCC1=C(O)C(=O)C(Cc2ccc(Cl)cc2Cl)=C(O)C1=O | – | 50.3% | 52.1% | 51.33% | – | – | Non-Toxic | 4.74 µM | > 90% | 4.43 µM
17 | CCCCCCCCCCCC1=C(O)C(=O)C(Cc2ccc(C)cc2)=C(O)C1=O | 70% | 89.4% | 90.3% | 75.66% | 52% | 70% | Non-Toxic | 1.81 µM | – | 1.81 µM
18 | CCCCCCCCCCCC1=C(O)C(=O)C(Cc2ccccc2[N+](=O)[O-])=C(O)C1=O | – | 50.3% | 52.1% | 51.33% | – | – | Non-Toxic | 4.76 µM | > 90% | 5.34 µM
19 | CCCCCCCCCCCC1=C(O)C(=O)C(Cc2ccc(OC)cc2)=C(O)C1=O | 70% | 71.1% | 80.2% | 75.66% | 52% | 70% | Non-Toxic | 3.16 µM | – | 2.72 µM
20 | CCCCCCCCCCCC1=C(O)C(=O)C(Cc2ccc(F)cc2)=C(O)C1=O | – | 50.3% | 52.1% | 51.33% | – | – | Non-Toxic | 4.65 µM | > 90% | 5.22 µM
21 | CCCCCCCCCCCC1=C(O)C(=O)C(CC)=C(O)C1=O | 70% | 80% | 80.2% | 75.66% | 52% | 70% | Non-Toxic | 2.61 µM | – | 2.44 µM
22 | CCCCCCCCCCCC1=C(O)C(=O)C(CCCl)=C(O)C1=O | – | 50.3% | 52.1% | 51.33% | – | – | Non-Toxic | 4.6 µM | > 90% | 4.41 µM
23 | O=C1O[C@H]([C@@H](O)CO)C(O)=C1O [ASCORBIC ACID] | – | 90.2% | 91.1% | – | – | – | – | 1.87 µM | – | 1.42 µM
24 | CCCCCCCCCCCC1=C(O)C(=O)C(Cc2cc(Cl)ccc2Cl)=C(O)C1=O | – | 50.3% | 52.1% | 51.33% | – | – | Non-Toxic | 4.69 µM | > 90% | 5.32 µM
25 | CCCCCCCCCCCC1=C(O)C(=O)C(Cc2ccccc2Br)=C(O)C1=O | – | 50.3% | 52.1% | 51.33% | – | – | Non-Toxic | 4.57 µM | > 90% | 5.54 µM
26 | CCCCCCCCCCCC1=C(O)C(=O)C(Cc2c(OC)cc(OC)cc2OC)=C(O)C1=O | 70% | 71.1% | 80.2% | 75.66% | 52% | 70% | Non-Toxic | 3.07 µM | – | 2.6 µM
27 | CCCCCCCCCCCC1=C(O)C(=O)C(Cc2cc(OC)c(OC)c(OC)c2)=C(O)C1=O | 70% | 80% | 80.2% | 75.66% | 52% | 70% | Non-Toxic | 2.95 µM | – | 2.48 µM
28 | CCCCCCCCCCCC1=C(O)C(=O)C(Cc2ccc(Cl)c(Cl)c2)=C(O)C1=O | – | 50.3% | 52.1% | 51.33% | – | – | Non-Toxic | 4.87 µM | > 90% | 5.09 µM
29 | CCCCCCCCCCCC1=C(O)C(=O)C(Cc2ccc(N(C)C)cc2)=C(O)C1=O | 70% | 71.1% | 75.1% | 75.66% | 52% | 70% | Non-Toxic | 3.37 µM | – | 2.91 µM
